Source: PubChem BioAssay (several laboratories)
Most compounds without a hit are left out; they make up all but 2.4% or so of the library.
PfM18AAP inh-1 = PfM18AAP enzyme inhibition; recombinant PfM18AAP, H-Glu-NHMec fluorogenic cleavage; inhibition, % at 7.35 µM; hit rate 1.2% among 290,000; AID 1822;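 active = inhibition above the campaign mean inhibition over all tested compounds plus 3 SD, cut at about 28% in these data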;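 also: 0% = plate median of test compound wells and 100% = 2 mM ZnCl2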
HKDC1 inh = HKDC1 (human) hexokinase inhibition; Q2TB90; recombinant HKDC1, G6PDH/diaphorase resazurin coupled fluorescence; inhibition, % at 20 µM; hit rate 0.16% among 340,000; AID 493160;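 active = inhibition above about 35% when tested at 20 µM, limit read from the data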;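 also: plate controls were DMSO wells with enzyme for no effect and DMSO wells lacking enzyme for full effect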
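Test system: recombinant HKDC1 (HK5) hexokinase enzyme, produced in-house; Amount: enzyme 5 µg/mL final; Buffer or medium: Tris pH 8.0 buffer with MgCl2, Tween-20, BSA, BME; Reagent: glucose and ATP substrates; Doses: 20 µM test compound, 1% DMSO; Incubation: 90 min reaction incubation at room temperature, dark; Detection: resorufin fluorescence at 613 nm.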
PfG6PD inh = PfG6PD (Plasmodium falciparum) enzyme inhibition; PfGluPho enzyme, NADPH resazurin-diaphorase fluorescence; inhibition, % at 20 µM; hit rate 0.78% among 350,000;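 active = inhibition reaching at least a set limit at 20 µM in the primary screen, cut at about 59% in these data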;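 also: 0% = DMSO wells with substrate and 100% = DMSO wells lacking glucose-6-phosphate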
SUMO HTRF inh = inhibitors of human SUMOylation (UBC9) | P63279 | HTRF SUMOylation assay, SAE1/SAE2 + UBC9, in vitro | inhibition, % at 35 µM | hit rate 0.36% among 290,000 | AID 2006; in the data active = inhibition above about 50%, passing the limit was not always enough
A3A deaminase = human APOBEC3A DNA deaminase inhibition | P31941 | recombinant A3A, FAM/TAMRA ssDNA deamination fluorescence | inhibition, % at 20 µM | hit rate 0.41% among 330,000 | AID 493011;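 active = at least 40% inhibition at 20 µM here, with at most 30% in a related deaminase screen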;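 also: plate controls were A3A with DMSO for no effect and wells lacking A3A enzyme for full effect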
Target sequence (P31941 whole entry, looked up): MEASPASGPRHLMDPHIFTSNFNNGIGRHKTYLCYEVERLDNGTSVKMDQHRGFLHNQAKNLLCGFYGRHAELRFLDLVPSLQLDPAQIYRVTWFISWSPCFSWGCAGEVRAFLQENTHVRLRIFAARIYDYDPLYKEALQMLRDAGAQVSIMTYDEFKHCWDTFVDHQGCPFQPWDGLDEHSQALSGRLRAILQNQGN
APOBEC3G inh = APOBEC3G (human) deaminase inhibition | recombinant A3G, ssDNA deamination FAM/TAMRA fluorescence | inhibition, % at 20 µM | hit rate 0.28% among 330,000 | AID 493012;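 active = inhibition of at least 40% at 20 µM, with no more than 30% in the related APOBEC3A deaminase screen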;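 also: plate controls were DMSO wells with A3G for no effect and wells lacking A3G enzyme for full effect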
Target sequence (Q9HC16 whole entry, looked up): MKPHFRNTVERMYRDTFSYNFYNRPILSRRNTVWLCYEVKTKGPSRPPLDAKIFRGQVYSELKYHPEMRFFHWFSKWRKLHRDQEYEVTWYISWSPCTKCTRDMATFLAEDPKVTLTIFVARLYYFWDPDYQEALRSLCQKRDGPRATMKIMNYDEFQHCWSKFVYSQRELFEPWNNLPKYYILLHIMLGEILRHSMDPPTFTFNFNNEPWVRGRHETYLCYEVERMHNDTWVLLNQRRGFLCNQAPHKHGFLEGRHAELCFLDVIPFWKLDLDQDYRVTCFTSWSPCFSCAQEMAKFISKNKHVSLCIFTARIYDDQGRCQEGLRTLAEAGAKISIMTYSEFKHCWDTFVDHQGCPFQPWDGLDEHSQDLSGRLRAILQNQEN
PfM18AAP inh-2 = confirmation of Plasmodium falciparum M18 aspartyl aminopeptidase inhibitors. hit rate 28% among 2,400. inhibition, % at 7.35 µM. recombinant PfM18AAP, H-Glu-NHMec fluorogenic cleavage. shares compounds with PfM18AAP inh-1;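 active = mean inhibition over replicate wells above the hit cutoff set for the earlier primary screen, cut at about 29% in these data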;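 also: 0% = median of test compound wells and 100% = 2 mM ZnCl2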
CTSL1 confirm = Cathepsin L (human) inhibition, confirmation | 2,400 tested, under 10 active | shares compounds with PfM18AAP inh-1 | purified cathepsin L1, Z-Leu-Arg-MCA fluorescence | AID 2178 | inhibition, % at 5.96 µM;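 active = average inhibition across replicates above the hit cutoff set in the earlier primary screen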;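 also: 0% = median of test compound wells and 100% = Z-Phe-Ala-diazomethylketone 1 µM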
Active calls of the source: *; nt = no result given.

SMILES | PfM18AAP inh-1 | HKDC1 inh | PfG6PD inh | SUMO HTRF inh | A3A deaminase | APOBEC3G inh | PfM18AAP inh-2 | CTSL1 confirm
Cc1nc2cccc(C(=O)Oc3ccc([N+](=O)[O-])cc3)c2o1 | 0 | 0 | -8 | 16 | 3 | -2 | nt | nt
CC(C)Cn1c(-c2csc(C(C)C)c2)n[nH]c1=S | 3 | -4 | 29 | -1 | -2 | 17 | nt | nt
NNc1nc2cc3c(cc2s1)OCCO3 | 52* | -1 | 38 | 11 | -2 | 0 | 9 | -5
Cc1ccc(NC(=O)CNC(=O)c2ccc(Oc3ccccc3)cc2)nc1 | nt | 3 | 7 | nt | 1 | 3 | nt | nt
Oc1cccc(NC(=S)Nc2ccccc2)c1 | 22 | -6 | -9 | 12 | -7 | -8 | -47 | 2
CCN(CCCNC(=O)c1ccc(N2CCCC2=O)cc1)c1cccc(C)c1 | 41* | 0 | 14 | -2 | 2 | 2 | -17 | 2
CCOc1ccc(NC(=S)c2ccc3ccccc3n2)cc1 | 41* | -5 | 47 | -15 | -3 | 29 | -30 | -5
Nc1c(N2CCN(c3ccccc3)CC2)c2ccccc2oc1=O | 22 | 2 | 20 | 18 | -4 | -3 | nt | nt
Cc1onc(-c2ccccc2)c1C(=O)Nc1ccc(Cl)cn1 | 3 | 1 | -2 | 10 | -2 | -10 | nt | nt
NC(=S)N/N=C/c1ccc(/C=N/NC(N)=S)cc1 | 15 | 23 | -7 | 5 | -1 | 9 | nt | nt
O=C1C=C(NNC(=O)c2cccnc2)CC(c2ccco2)C1 (stereo not given) | 35* | -5 | -2 | 14 | 7 | -6 | -29 | 9
Fc1ccc(-n2c(=S)[nH]c3cccnc32)cc1 | 37* | -2 | 44 | 8 | -6 | 21 | 4 | 2
Nc1nncn1C(=O)CCCN1C(=O)c2ccccc2C1=O | 44* | -2 | -15 | 2 | -4 | -4 | 47* | -12
CC(NC(=O)CSC(=S)N1CCCC1)c1ccc(S(N)(=O)=O)cc1 (stereo not given) | nt | -9 | -14 | nt | 3 | -1 | nt | nt
CNC(=O)c1c(NC(=O)c2ccc(S(=O)(=O)N3CC(C)OC(C)C3)cc2)sc2c1CCN(C(C)C)C2 (stereo not given) | -7 | -3 | 12 | 9 | -5 | -10 | nt | nt
COC(=O)CSC1=C(C#N)C(c2ccccc2F)CC(=O)N1 (stereo not given) | nt | -2 | 18 | -1 | -5 | -8 | nt | nt
CCc1ccccc1OCC(=O)Nc1cccc(S(=O)(=O)NC2=NCCC2)c1 | nt | -2 | 7 | nt | -2 | -2 | nt | nt
O=S(=O)(N/N=C/c1cccc(OC2CSC2)c1)c1ccccc1 | 2 | -6 | 1 | 10 | -1 | -9 | nt | nt
O=C(CSc1ncn[nH]1)OCN1C(=O)c2ccccc2C1=O | 85* | 6 | -7 | -10 | -3 | -5 | 88* | -13
CC1=CC(C)(C)N(C(=O)CSc2ncn[nH]2)c2ccccc21 | 54* | -2 | 37 | -20 | 1 | -1 | -42 | 2
CC(=O)NC(c1ccco1)c1ccc2cccnc2c1O (stereo not given) | 48* | -13 | -22 | -36 | -3 | -8 | -13 | 5
CCN(CC)c1ccc(S(=O)(=O)N2CCOCC2)cc1NC(=O)COC(=O)/C=C/c1ccccc1 | nt | 1 | 16 | nt | nt | nt | nt | nt
O=C(c1ccccc1)c1c[nH]c(C(=O)NNc2cccc(Cl)n2)c1 | 52* | 3 | 2 | 6 | -1 | -4 | 31* | -1
CCN(CCCNC(=O)CN1C(=O)COc2ccccc21)c1cccc(C)c1 | 49* | -7 | 14 | -14 | -1 | -2 | -12 | 2
COCCn1c(SCC(=O)Nc2ccc(NC(C)=O)cc2)nc2ccccc2c1=O | -2 | -1 | 7 | -4 | -5 | -8 | nt | nt
SMILES | PfM18AAP inh-1 | HKDC1 inh | PfG6PD inh | SUMO HTRF inh | A3A deaminase | APOBEC3G inh | PfM18AAP inh-2 | CTSL1 confirm
Oc1c(C=C2N=c3ccccc3=N2)sc(=S)n1-c1ccc(F)cc1 | 38* | -3 | 10 | 5 | 0 | -9 | -17 | 2
COc1ccc(C(=O)NCC(=O)Nc2ccccc2)cc1OC | -3 | -10 | 4 | 5 | -17 | -1 | nt | nt
Cc1cc(C)nc(SCCc2ccncc2)n1 | 50* | -3 | 42 | -6 | -1 | 5 | -8 | -3
Cc1nc2ccccn2c1-c1csc(Nc2cccc(O)c2)n1 | 38* | -7 | 42 | 10 | nt | nt | 23 | 5
CCOc1ccc(NC(=O)CN2C(=O)/C(=C3\SC(=S)N(C4CCS(=O)(=O)C4)C3=O)c3ccccc32)cc1 (stereo not given) | 7 | -3 | -4 | 12 | nt | nt | nt | nt
O=C(Cc1ccc(Cl)cc1)Nc1ccc(S(=O)(=O)Nc2ncccn2)cc1 | 0 | -4 | -10 | -2 | 1 | 0 | nt | nt
O=C(c1ccc(Cl)cc1)c1c[nH]c(C(=O)NNc2cccc(Cl)n2)c1 | 51* | -3 | -8 | 19 | 1 | 0 | 36* | -6
COCCN=c1scc(-c2ccco2)n1/N=C/c1ccc(O)c(O)c1O | 36* | 21 | 55 | 81 | 51 | 70 | 5 | -2
COc1cc2c(cc1OC)C(C)N(C(=O)Cn1ncc3c1-c1cc(C)ccc1OC3)CC2 (stereo not given) | 1 | -1 | -9 | -5 | 0 | 2 | nt | nt
Cc1ccc2c(c1)C(=O)c1c(C(=O)O)cccc1-2 | 3 | -11 | -8 | 5 | 2 | -6 | nt | nt
O=C1CSC(=S)N1/N=C/c1cccnc1 | 35* | 2 | 25 | -8 | -3 | -4 | 11 | 0
Cc1ccc(C(=O)NC(=S)NNC(=O)CC#N)cc1 | 33* | -16 | 1 | 6 | -1 | 19 | -30 | 0
CC(NC(=O)CNC(=O)[C@@H]1Cc2ccccc2CN1)c1ccccc1 (stereo not given in full) | 2 | -3 | -13 | 3 | -2 | -2 | nt | nt
Cc1cc(N/N=C/c2ccc(O)cc2O)nc(-c2ccccc2O)n1 | 52* | -10 | 30 | -12 | nt | nt | 54* | -1
CCCCC(=O)NNC(=S)NC(=O)c1ccc([N+](=O)[O-])cc1 | 39* | -8 | 18 | 1 | -2 | 5 | -25 | -2
Cc1cc(C)n(C(=O)c2ccc([N+](=O)[O-])cc2N)n1 | 8 | -6 | 30 | 8 | -3 | -1 | nt | nt
Cc1cc(NN)nc(NS(=O)(=O)c2ccc(Cl)cc2)n1 | 37* | 7 | 11 | 11 | -4 | -10 | 22 | -1
COc1ccc(/C=N/Nc2cc(C)nc(NS(=O)(=O)c3ccc(C)cc3)n2)cc1 | 23 | 13 | -12 | 17 | 1 | -1 | nt | nt
COc1cc(OC)cc(C(=O)/C=C2\Sc3ccccc3N2C)c1 | 47* | -6 | 10 | 0 | 0 | -3 | -48 | 0
O=C(c1cnn(C(=O)COc2ccccc2F)c1)c1cc(F)ccc1O | 43* | 0 | -6 | -2 | -5 | -8 | -15 | -10
